Rows were chosen to be rich in hits. Some 4.1% of all compounds tested hit in one or more screens of this group.
KCNQ1 pot = potentiates or activates the human KCNQ1 potassium channel; CHO-K1 KCNQ1, thallium flux FluxOR fluorescence; stronger effect = higher value; B-score at 10 µM; actives 0.35% (n = 310,000); P51787;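 active = fluorescence ratio B-score, a plate-corrected score, at least three library SD, with initial intensity B-score within 5 SD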
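assay system = CHO-K1 cells stably expressing KCNQ1 | medium = assay buffer, equal DMSO in all wells | timing = 37 °C overnight plating, 90-min dark dye load, 20-min compound pretreatment | measured by = kinetic FluxOR thallium fluorescence, 10-s 1-Hz baseline, 110-s post-stimulus read | measure = fluorescence change relative to baseline, converted to B score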
KCNQ1 inh = blocks the human KCNQ1 potassium channel; P51787; CHO-K1 KCNQ1, FluxOR thallium flux fluorescence; stronger effect = higher value; B-score at 10 µM; actives 1.3% (n = 310,000); AID 2642;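 active = compounds whose thallium flux B-score, printed positive for inhibition, exceeds three library SD while starting fluorescence stays within three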;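 note: channel opened by potassium depolarization with thallium stimulus after 20 min compound exposure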
KCNK9 block = inhibitors of human KCNK9 two-pore domain potassium channel. HEK293 KCNK9, FluxOR thallium flux fluorescence; stronger effect = lower value. actives 1.2% (n = 310,000). B-score at 10 µM;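 active = ratio B-score over 3 SD below the library mean, with starting fluorescence within 5 SD of its mean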;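 note: negative B-score means less thallium flux so channel inhibition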
Target sequence (Q9NPC2 whole entry, looked up, the tested form may be a part): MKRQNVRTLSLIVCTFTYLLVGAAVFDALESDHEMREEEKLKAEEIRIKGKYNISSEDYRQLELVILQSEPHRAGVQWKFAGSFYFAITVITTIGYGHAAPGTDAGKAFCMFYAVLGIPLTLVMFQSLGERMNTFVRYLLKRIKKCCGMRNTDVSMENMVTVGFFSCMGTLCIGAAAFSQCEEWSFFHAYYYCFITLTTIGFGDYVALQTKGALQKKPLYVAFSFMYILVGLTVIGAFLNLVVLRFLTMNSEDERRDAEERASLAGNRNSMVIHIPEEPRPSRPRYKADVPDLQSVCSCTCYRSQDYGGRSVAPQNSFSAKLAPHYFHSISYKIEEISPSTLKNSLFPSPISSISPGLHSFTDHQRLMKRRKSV
hERG rescue = shields human hERG channel from block by proarrhythmic agents | actives 0.51% (n = 310,000) | CHO-hERG, FluxOR thallium flux, dofetilide IC70 present | activation (rescue from dofetilide block), less the hit threshold, % at 10 µM | Q12809;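 active = activation above the mean of controls blocked by dofetilide plus 5 SD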;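 note: thallium influx through hERG after potassium depolarization seen as dye fluorescence rise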
KCC2 mod = modulators of human KCC2 chloride dependent transport. Q9H2X9. KCC2 cells, thallium flux FluoZin-2 fluorescence. B-score of Tl+ flux slope (higher = more flux/activation; lower = inhibition) at 10 µM. actives 2.2% (n = 190,000);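 active = thallium flux slope and its plate-corrected score both differing from the plate sample mean at a set confidence after two filtering rounds, in either direction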;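 note: slope of fluorescence scaled to starting intensity during 10 to 20 s after thallium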
KCNK3 block = human KCNK3 channel inhibition, primary screen; actives 0.84% (n = 340,000); B-score at 10 µM; CHO-KCNK3 thallium flux, FluxOR fluorescence; stronger effect = lower value; O14649; AID 602410;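 active = B-score under library mean minus 4 SD, starting fluorescence ratio at most library mean plus 5 SD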;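 note: more negative B-score means stronger inhibition of thallium flux through KCNK3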
* hit, by the source's call; i = inactive; . = no result shown.

SMILES	KCNQ1 pot	KCNQ1 inh	KCNK9 block	hERG rescue	KCC2 mod	KCNK3 block
O=C(c1cc(-c2ccccc2)nc2ccccc12)N1CCc2ccccc2C1	i	i	i	-8.6	-0.569	i
O=C(CSc1cccc[n+]1[O-])c1cc2ccccc2o1	i	i	i	-2.0	7.19*	i
O=C(COc1ccc(Cl)cc1)NNC(=O)C(=O)NC1CCCCC1	11*	i	i	15.1*	.	i
CCc1cc(C(c2cccc(OC)c2)N2CCOCC2)c(NC(=O)c2ccccc2)s1 (centres undefined)	i	i	i	-14.0	-0.0711	i
O=C1CCCCC1C(Nc1ccc(Cl)cc1)c1ccccc1 (centres undefined)	i	i	i	-7.7	-0.201	i
Cc1cc(C)cc(NC(=S)N2CCN(c3ncc(C(F)(F)F)cc3Cl)CC2)c1	i	i	i	-7.9	1.05	i
CCn1c(=S)[nH]c2scc(-c3cccs3)c2c1=O	112*	i	i	100.5*	59.9*	i
Cc1ccc(NC(=O)CN(C)C(=O)C2CCC2)cc1	.	.	.	.	.	i
O=C(c1cc(COc2cccc(C(F)(F)F)c2)on1)N1CCC(c2ccccc2)CC1	i	i	i	-5.1	.	i
CCCCCc1ccc(-c2ccc(/C=C/C(N)=O)cc2)nc1	i	i	i	-6.8	0.752	i
Cc1cc(=O)c2c([nH]1)c(C)cc1[nH]c(C)c(C)c12	.	.	.	.	.	i
O=C(COC(=O)C12CC3CC(CC(C3)C1)C2)NCCCc1ccccc1	23*	i	i	-5.4	-3.04	i
Cc1cccc(-n2ncc3c(N)ncnc32)c1	i	i	i	-4.2	-0.162	i
CCOc1ccc2nc(/N=C/c3c(C)[nH]n(-c4ccc(C)cc4)c3=O)sc2c1	40*	i	i	70.7*	69*	i
Cc1cccc(-n2ncc3c(N(C)Cc4ccccc4)ncnc32)c1	i	i	i	-9.1	0.00711	-11*
CCOC(=O)C(=Cc1ccc2c(c1)OCO2)c1ccccc1	.	.	.	.	.	-9.8*
COc1ccc(C=C2c3ccccc3C(=O)c3ccccc32)c(OC)c1	i	i	-8.7*	-5.3	-1.1	i
COc1ccc2nc(N3C(=O)/C(=C/c4ccc(Cl)cc4)NC3=S)sc2c1	.	.	.	.	53.5*	i
O=C(Nc1nccs1)c1c(O)c2cccc3c2n(c1=O)CCC3	i	6*	i	-4.0	-0.619	.
O=C(Nc1ccccc1)OCCN1CCN(Cc2ccccc2)CCC1=O	i	i	i	-4.2	-0.382	i
CC(C)(C)c1ccc(OCCC(=O)Nc2cccc(S(=O)(=O)NC3=NCCCCC3)c2)cc1	.	.	.	.	.	i
Cc1ccccc1-n1c(=O)c2ccccc2n(CC(=O)NCc2ccco2)c1=O	i	i	i	-9.7	-2.13	i
Cc1ccccc1C(=O)c1cccn1CC(=O)NCc1cccc(Cl)c1	i	i	i	-0.8	.	i
O=C(OC1CCCCC1)c1ccc(NC(=O)c2ccco2)cc1	i	i	i	-9.9	-1.02	i
Cc1ccccc1NC(=O)CCN1CCCCCC1	i	i	i	4.8*	.	i
CSC1=NC(C(Cl)(Cl)Cl)N=C(c2ccccc2)N1 (centres undefined)	i	i	i	8.6*	0.274	i
Oc1cccc(NC(=S)Nc2cccnc2)c1	i	i	i	-4.1	1.42	i
O=C(N/N=C/c1cccs1)c1cc(-c2ccncc2)nc2ccccc12	i	i	i	-3.4	-0.814	i
CCCc1nc2oc3c(NCCCN(C)C)ncnc3c2c2c1CCCC2	8*	i	i	-8.0	0.859	i
COc1ccc(NC(=O)c2cn(-c3ccccc3)nc2-c2cc3ccccc3o2)cc1	i	7*	i	-5.4	0.082	i

Bioassay records from PubChem BioAssay.
